Test results published in ChEMBL document CHEMBL5108074 (J Med Chem, 2022).
≈ marks a conversion by molar mass, not a printed value.

How the values were obtained:
[1] = Clearance in Sprague-Dawley rat blood at 1 mg/kg, iv measured upto 24 hrs by LC-MS analysis; format: ADME, organism-based; settings: whole blood
Summary of the method: (§1)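 Male Sprague-Dawley rats, two per route, single dose. IV: 1 mg/kg given as 1 mL/kg of a nominal 1 mg/mL formulation in vehicle. PO: 10 mg/kg given as 5 mL/kg of a 2 mg/mL formulation. PK parameters from noncompartmental analysis. Clearance expressed relative to rat liver blood flow of 80 mL/min/kg.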

[2] = Oral bioavailability in Sprague-Dawley rat at 10 mg/kg measured upto 24 hrs by LC-MS analysis; format: ADME, organism-based; settings: in vivo; summary of the method: as §1
[3] = Kinetic solubility of the compound in aqueous assay buffer at pH 7.7
[4] = Kinetic solubility of the compound in 0.1N HCl
[5] = Half life in Sprague-Dawley rat at 10 mg/kg, po and 1 mg/kg, iv measured upto 24 hrs by LC-MS analysis; format: ADME, organism-based; settings: in vivo; summary of the method: as §1
Plasma kallikrein [6] = molecular target: T1, Plasma kallikrein (Homo sapiens, UniProt P03952); assay: Inhibition of human plasma kallikrein using H-D-Pro-Phe-Arg-AFC as flurogenic substrate preincubated for 5 mins followed by substrate addition by fluorometer analysis; format: cell-free
[7] = Apparent permeability of the compound across apical side to basolateral side in human Caco-2 cells incubated for 1 hr by LC-MS/MS analysis; settings: caco-2, 1 h
[8] = Thermodynamic solubility of the compound in FaSSIF at 1 mg/ml at pH 6.5 measured after 4 hrs; format: physicochemical
Summary of the method: (§2)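 Compound (nominal 1 or 100 mg/mL as free base) added to biorelevant medium preheated to 37 °C: FaSSGF at pH 1.6 or FaSSIF at pH 6.5. Vortexed, then shaken 4 h at 37 °C (~500 rpm). Centrifuged at 15000g for 10 min at 37 °C. Supernatant diluted and quantified against calibration standards. Crystalline material used where stated.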

[9] = Thermodynamic solubility of the compound in FaSSGF at 1 mg/ml at pH 1.6 measured after 4 hrs; format: physicochemical; summary of the method: as §2
[10] = Clearance in Sprague-Dawley rat assessed as liver blood flow at 1 mg/kg, iv measured upto 24 hrs by LC-MS analysis; format: ADME, organism-based; settings: in vivo; summary of the method: as §1
[11] = Metabolic stability in human liver microsomes assessed as intrinsic clearance per mg of protein measured upto 60 mins in presence of NADPH regenerating system by LC-MS/MS analysis; format: ADME, Microsome; settings: microsomes, 1 h
Plasma kallikrein [12] = molecular target: T1, Plasma kallikrein; assay: Inhibition of DXS induced human whole plasma kallikrein using H-D-Pro-Phe-Arg-AFC as substrate preincubated for 5 mins followed by DXS stimulation by fluorometer analysis; format: cell-free
Cytochrome P450 1A2 = molecular target: T2, Cytochrome P450 1A2 (Homo sapiens, UniProt P05177); assay: Inhibition of CYP1A2 in human liver microsomes assessed as reduction in acetaminophen metabolite formation incubated for 30 mins in presence of NADPH by LC-MS/MS analysis; format: ADME, Microsome
T2 sequence (P05177 whole entry): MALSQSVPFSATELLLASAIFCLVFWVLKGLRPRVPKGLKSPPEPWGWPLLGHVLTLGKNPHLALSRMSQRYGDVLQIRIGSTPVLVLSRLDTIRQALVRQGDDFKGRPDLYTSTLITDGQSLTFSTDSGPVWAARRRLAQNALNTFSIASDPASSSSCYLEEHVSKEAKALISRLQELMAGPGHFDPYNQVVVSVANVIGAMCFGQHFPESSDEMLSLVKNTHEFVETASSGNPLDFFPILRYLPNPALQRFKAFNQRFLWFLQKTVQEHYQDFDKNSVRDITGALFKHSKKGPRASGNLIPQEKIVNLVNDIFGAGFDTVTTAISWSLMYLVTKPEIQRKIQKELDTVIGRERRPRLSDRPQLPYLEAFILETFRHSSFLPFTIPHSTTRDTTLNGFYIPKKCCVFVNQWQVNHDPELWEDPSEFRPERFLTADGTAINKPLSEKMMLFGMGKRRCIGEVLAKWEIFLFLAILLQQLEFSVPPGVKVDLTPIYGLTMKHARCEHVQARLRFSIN

[13] = Clearance in Beagle dog blood at 1 mg/kg, iv measured upto 24 hrs by LC-MS analysis; format: ADME, organism-based, Canis lupus familiaris; settings: whole blood
Cytochrome P450 2C9 = Cytochrome P450 2C9 (Homo sapiens, UniProt P11712); assay: Inhibition of CYP2C9 in human liver microsomes assessed as reduction in 4 hydroxy-diclofenac metabolite formation incubated for 30 mins in presence of NADPH by LC-MS/MS analysis; format: ADME, Microsome
Cytochrome P450 2C19 = Cytochrome P450 2C19 (Homo sapiens, UniProt P33261); assay: Inhibition of CYP2C19 in human liver microsomes assessed as reduction in 4-hydroxymephenytoin metabolite formation incubated for 30 mins in presence of NADPH by LC-MS/MS analysis; format: ADME, Microsome
[14] = Half life in Beagle dog at 1 mg/kg, po and 1 mg/kg, iv measured upto 24 hrs by LC-MS analysis; format: ADME, organism-based, Canis lupus familiaris; settings: in vivo
[15] = molecular target: Voltage-gated inwardly rectifying potassium channel KCNH2 (Homo sapiens, UniProt Q12809); assay: Inhibition of hERG expressed in CHO cells by whole cell patch clamp assay; format: toxicity, cell-based
Summary of the method: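 hERG K+ current recorded by automated whole-cell patch clamp in CHO cells stably expressing hERG. Concentrations tested up to a maximum of 33 μM.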

[16] = Clearance in Beagle dog assessed as liver blood flow at 1 mg/kg, iv measured upto 24 hrs by LC-MS analysis; format: ADME, organism-based, Canis lupus familiaris; settings: in vivo
Cytochrome P450 3A4 [17] = molecular target: T3, Cytochrome P450 3A4 (Homo sapiens, UniProt P08684); assay: Inhibition of CYP3A4 in human liver microsomes assessed as reduction in 6beta-hydroxymidazolam metabolite formation using midazolam as substrate incubated for 30 mins in presence of NADPH by LC-MS/MS analysis; format: ADME, Microsome
Cytochrome P450 3A4 [18] = molecular target: T3, Cytochrome P450 3A4; assay: Inhibition of CYP3A4 in human liver microsomes assessed as reduction in 6beta-hydroxytestosterone metabolite formation using testosterone as substrate incubated for 30 mins in presence of NADPH by LC-MS/MS analysis; format: ADME, Microsome
[19] = Volume of distribution at steady state in Beagle dog at 1 mg/kg, po and 1 mg/kg, iv measured upto 24 hrs by LC-MS analysis; format: ADME, organism-based, Canis lupus familiaris; settings: in vivo
[20] = Oral bioavailability in Beagle dog at 1 mg/kg measured upto 24 hrs by LC-MS analysis; format: ADME, organism-based, Canis lupus familiaris; settings: in vivo
Cytochrome P450 2D6 = Cytochrome P450 2D6 (Homo sapiens, UniProt P10635); assay: Inhibition of CYP2D6 in human liver microsomes assessed as reduction in dextrorphan metabolite formation incubated for 30 mins in presence of NADPH by LC-MS/MS analysis; format: ADME, Microsome
[21] = Thermodynamic solubility of the compound in FaSSIF at 1 mg/ml at pH 6.5 using crystalline form of sample measured after 4 hrs; format: physicochemical; settings: simulated gi fluid, pH 6.5, 4 h; summary of the method: as §2
Cytochrome P450 2B6 = Cytochrome P450 2B6 (Homo sapiens, UniProt P20813); assay: Inhibition of CYP2B6 in human liver microsomes assessed as reduction in hydroxybupropion metabolite formation incubated for 30 mins in presence of NADPH by LC-MS/MS analysis; format: ADME, Microsome
[22] = Thermodynamic solubility of the compound in FaSSGF at 1 mg/ml at pH 1.6 using crystalline form of sample measured after 4 hrs; format: physicochemical; settings: pH 1.6, 4 h; summary of the method: as §2
Cytochrome P450 2C8 = Cytochrome P450 2C8 (Homo sapiens, UniProt P10632); assay: Inhibition of CYP2C8 in human liver microsomes assessed as reduction in 6 alpha-hydroxypaclitaxel metabolite formation incubated for 30 mins in presence of NADPH by LC-MS/MS analysis; format: ADME, Microsome
Cytochrome P450 2C8, sequence (P10632 whole entry): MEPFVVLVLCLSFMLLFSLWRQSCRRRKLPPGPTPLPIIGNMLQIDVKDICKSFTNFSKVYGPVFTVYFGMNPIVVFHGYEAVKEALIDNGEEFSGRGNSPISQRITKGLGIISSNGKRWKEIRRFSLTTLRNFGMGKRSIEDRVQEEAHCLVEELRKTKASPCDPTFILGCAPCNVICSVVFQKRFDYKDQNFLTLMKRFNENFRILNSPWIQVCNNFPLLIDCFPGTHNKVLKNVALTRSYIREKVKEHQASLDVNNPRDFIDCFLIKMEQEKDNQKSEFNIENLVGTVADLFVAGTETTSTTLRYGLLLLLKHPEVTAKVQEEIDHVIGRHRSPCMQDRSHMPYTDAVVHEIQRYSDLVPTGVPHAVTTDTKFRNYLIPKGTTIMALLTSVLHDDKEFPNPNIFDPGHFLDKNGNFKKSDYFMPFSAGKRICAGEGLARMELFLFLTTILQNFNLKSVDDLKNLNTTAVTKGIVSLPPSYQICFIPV

T3 sequence (P08684 whole entry): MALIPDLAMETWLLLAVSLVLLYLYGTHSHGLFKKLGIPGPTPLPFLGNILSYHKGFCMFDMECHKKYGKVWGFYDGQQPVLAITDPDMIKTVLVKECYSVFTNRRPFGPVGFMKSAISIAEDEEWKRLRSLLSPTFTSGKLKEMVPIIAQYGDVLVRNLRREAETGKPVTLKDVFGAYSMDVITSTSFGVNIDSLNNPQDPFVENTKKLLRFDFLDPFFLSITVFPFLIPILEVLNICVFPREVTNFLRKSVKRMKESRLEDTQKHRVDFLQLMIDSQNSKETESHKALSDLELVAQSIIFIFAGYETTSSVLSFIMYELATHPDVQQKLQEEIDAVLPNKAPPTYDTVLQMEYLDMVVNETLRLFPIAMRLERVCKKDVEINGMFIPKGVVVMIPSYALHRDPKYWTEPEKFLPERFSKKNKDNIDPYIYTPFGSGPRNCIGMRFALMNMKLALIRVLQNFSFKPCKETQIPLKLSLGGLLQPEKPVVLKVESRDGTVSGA
T1 sequence (P03952 20-390 limits assumed): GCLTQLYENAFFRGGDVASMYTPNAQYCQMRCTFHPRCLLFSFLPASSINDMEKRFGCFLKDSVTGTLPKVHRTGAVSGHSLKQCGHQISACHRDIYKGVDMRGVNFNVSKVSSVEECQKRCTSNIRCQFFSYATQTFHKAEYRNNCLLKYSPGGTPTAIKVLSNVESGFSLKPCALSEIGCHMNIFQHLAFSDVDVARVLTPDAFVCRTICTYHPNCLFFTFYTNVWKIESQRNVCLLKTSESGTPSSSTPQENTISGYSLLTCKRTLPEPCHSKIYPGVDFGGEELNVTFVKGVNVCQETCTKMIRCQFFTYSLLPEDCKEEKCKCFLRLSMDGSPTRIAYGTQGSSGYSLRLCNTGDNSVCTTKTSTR
T1 sequence (P03952 391-638 limits assumed): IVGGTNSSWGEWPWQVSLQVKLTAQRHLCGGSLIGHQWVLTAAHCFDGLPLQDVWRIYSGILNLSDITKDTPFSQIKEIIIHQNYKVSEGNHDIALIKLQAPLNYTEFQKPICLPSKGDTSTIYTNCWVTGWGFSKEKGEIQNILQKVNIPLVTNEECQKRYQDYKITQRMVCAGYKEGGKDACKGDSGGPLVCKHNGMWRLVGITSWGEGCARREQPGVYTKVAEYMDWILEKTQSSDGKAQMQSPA
Voltage-gated inwardly rectifying potassium channel KCNH2, sequence (Q12809 whole entry): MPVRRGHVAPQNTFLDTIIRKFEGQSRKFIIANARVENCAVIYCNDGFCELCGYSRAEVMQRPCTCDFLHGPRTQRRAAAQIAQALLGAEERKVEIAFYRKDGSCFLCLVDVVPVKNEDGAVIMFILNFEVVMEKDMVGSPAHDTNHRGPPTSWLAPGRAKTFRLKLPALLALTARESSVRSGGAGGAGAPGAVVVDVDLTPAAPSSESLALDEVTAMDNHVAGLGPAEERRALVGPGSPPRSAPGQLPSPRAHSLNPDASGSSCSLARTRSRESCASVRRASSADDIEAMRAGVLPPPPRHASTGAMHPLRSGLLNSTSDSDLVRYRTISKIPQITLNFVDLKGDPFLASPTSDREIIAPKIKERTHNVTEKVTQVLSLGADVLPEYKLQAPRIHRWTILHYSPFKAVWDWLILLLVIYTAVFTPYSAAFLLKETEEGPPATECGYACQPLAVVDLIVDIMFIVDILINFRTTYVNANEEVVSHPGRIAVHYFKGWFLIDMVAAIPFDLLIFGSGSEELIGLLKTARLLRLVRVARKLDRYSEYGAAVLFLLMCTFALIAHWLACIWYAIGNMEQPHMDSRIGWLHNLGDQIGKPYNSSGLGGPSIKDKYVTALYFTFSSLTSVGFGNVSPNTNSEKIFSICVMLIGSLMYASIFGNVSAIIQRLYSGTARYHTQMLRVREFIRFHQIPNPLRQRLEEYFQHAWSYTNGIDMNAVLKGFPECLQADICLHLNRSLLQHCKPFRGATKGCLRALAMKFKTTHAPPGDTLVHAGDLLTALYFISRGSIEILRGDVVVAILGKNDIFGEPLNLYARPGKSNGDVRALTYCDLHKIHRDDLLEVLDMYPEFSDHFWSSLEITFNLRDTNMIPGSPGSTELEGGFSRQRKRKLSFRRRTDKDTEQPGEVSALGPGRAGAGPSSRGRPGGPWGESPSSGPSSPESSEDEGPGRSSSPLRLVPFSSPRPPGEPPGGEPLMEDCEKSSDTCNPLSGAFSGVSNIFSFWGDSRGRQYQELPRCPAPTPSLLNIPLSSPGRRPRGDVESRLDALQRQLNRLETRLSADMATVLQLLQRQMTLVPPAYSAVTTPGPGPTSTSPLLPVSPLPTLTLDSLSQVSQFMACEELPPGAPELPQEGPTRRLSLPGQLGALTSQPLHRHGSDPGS
Cytochrome P450 2C19, sequence (P33261 whole entry): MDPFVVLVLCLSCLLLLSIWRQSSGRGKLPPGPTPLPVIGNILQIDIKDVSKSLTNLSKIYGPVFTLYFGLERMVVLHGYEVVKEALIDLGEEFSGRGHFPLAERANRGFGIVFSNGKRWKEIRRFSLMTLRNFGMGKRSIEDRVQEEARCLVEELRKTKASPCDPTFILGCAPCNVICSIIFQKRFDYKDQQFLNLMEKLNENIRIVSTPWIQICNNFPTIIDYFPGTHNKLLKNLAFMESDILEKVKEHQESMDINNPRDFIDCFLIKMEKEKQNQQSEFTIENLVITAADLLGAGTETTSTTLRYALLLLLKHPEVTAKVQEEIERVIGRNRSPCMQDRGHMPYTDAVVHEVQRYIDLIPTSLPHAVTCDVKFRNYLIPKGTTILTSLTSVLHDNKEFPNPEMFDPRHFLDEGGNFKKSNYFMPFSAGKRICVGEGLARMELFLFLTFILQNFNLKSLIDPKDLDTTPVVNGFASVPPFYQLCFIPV
Cytochrome P450 2D6, sequence (P10635 whole entry): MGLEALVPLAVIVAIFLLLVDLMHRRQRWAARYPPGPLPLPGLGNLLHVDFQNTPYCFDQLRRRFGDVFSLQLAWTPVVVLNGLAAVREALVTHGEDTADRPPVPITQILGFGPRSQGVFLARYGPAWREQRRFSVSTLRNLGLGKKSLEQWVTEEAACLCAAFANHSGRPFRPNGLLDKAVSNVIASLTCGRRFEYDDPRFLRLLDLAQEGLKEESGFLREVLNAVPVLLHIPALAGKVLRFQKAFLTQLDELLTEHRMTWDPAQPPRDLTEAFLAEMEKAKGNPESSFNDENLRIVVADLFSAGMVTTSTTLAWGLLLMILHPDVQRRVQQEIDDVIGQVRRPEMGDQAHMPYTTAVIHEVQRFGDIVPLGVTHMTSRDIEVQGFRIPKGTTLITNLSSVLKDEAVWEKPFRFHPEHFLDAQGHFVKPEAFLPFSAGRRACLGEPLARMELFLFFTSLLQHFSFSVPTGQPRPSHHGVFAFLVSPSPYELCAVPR
Cytochrome P450 2C9, sequence (P11712 whole entry): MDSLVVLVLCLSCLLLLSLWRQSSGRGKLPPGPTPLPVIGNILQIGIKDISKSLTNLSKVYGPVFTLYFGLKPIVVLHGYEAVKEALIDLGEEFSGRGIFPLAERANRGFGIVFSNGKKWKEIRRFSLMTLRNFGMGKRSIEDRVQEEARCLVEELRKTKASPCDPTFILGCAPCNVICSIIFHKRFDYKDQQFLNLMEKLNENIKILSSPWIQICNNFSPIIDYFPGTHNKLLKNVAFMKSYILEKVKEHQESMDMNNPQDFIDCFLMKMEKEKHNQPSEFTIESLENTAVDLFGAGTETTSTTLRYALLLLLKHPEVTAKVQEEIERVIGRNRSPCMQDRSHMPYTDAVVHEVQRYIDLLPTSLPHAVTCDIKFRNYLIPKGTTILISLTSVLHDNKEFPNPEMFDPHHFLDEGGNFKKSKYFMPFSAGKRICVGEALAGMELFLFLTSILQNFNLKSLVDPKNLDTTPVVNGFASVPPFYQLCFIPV
Cytochrome P450 2B6, sequence (P20813 whole entry): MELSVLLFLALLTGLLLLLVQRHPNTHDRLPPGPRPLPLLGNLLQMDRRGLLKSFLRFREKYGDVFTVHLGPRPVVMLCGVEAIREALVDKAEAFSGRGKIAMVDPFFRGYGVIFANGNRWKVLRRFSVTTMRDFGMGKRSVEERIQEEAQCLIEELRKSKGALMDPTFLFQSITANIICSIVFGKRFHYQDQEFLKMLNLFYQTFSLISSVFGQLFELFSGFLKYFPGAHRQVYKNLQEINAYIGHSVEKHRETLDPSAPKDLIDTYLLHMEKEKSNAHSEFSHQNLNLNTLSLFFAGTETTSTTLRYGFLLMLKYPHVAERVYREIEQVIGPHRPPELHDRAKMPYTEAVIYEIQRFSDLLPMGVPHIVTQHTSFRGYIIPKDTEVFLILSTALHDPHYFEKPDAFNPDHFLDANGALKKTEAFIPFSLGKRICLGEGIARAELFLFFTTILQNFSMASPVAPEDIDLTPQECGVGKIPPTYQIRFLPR

For `COCc1nn(Cc2ccc(Cn3ccccc3=O)cc2)cc1C(=O)NCc1c(C#N)ccc(OC)c1F`, the clearance [1] was 27.6 mL/min/kg, the F [2] was 20% and the solubility kinetic [3] was over 120 µg/mL. The solubility kinetic [4] was over 120 µg/mL, the t1/2 [5] was 1.1 h and the IC50 (Plasma kallikrein [6]) was 0.001 µM. The Papp [7] was 14 10^-6 cm/s, the solubility thermodynamic at 4 h ([8]; FaSSIF, pH 6.5, read-out: Therm_solubility) was 31 µg/mL (≈ 60.1 µM) and the solubility thermodynamic at 4 h ([9]; FaSSGF, pH 1.6, read-out: Therm_solubility) was 21 µg/mL (≈ 40.7 µM). It also gave an LBF [10] of 35% and a microsomal intrinsic clearance [11] of 58 µL/min.

`COc1ccnc(CNC(=O)c2cn(Cc3ccc(Cn4ccccc4=O)cc3)nc2C(F)(F)F)c1F` showed an IC50 (Plasma kallikrein [12]) of 0.076 µM, an IC50 (Cytochrome P450 1A2) of over 25 µM and a clearance [1] of 11.1 mL/min/kg. For the same compound, the F [2] was 97%, the clearance [13] was 15.9 mL/min/kg and the IC50 (Cytochrome P450 2C9) was over 25 µM. The IC50 (Cytochrome P450 2C19) was over 25 µM, the t1/2 [5] was 1.1 h and the Papp [7] was 17 10^-6 cm/s. The t1/2 [14] was 0.9 h, the IC50 [15] was over 33 µM and the Therm_solubility ([8]; simulated gi fluid, pH 6.5, 4 h) was 20 µg/mL. For the same compound, the LBF [16] was 48%, the Therm_solubility ([9]; buffer, pH 1.6, 4 h) was 690 µg/mL and the IC50 (Cytochrome P450 3A4 [17]) was over 25 µM. For the same compound, the IC50 (Cytochrome P450 3A4 [18]) was over 25 µM, the LBF [10] was 14% and the microsomal intrinsic clearance [11] was 49 µL/min. The Vdss [19] was 0.63 L/kg, the F [20] was 32% and the IC50 (Cytochrome P450 2D6) was over 25 µM.

Work on `COCc1nn(Cc2ccc(Cn3ccccc3=O)cc2)cc1C(=O)NCc1c(F)ccc(OC)c1F` yielded an IC50 (Plasma kallikrein [12]) of 0.5 µM, an IC50 (Cytochrome P450 1A2) of over 25 µM and a clearance [1] of 23.7 mL/min/kg. The F [2] was 64%, the clearance [13] was 24.5 mL/min/kg and the Therm_solubility [21] was 9 µg/mL. The IC50 (Cytochrome P450 2B6) was over 25 µM, the IC50 (Cytochrome P450 2C9) was 13 µM and the solubility kinetic [3] was over 120 µg/mL. The solubility kinetic [4] was over 120 µg/mL, the Therm_solubility [22] was 9 µg/mL and the IC50 (Cytochrome P450 2C19) was over 25 µM. For the same compound, the t1/2 [5] was 0.7 h, the IC50 (Plasma kallikrein [6]) was 0.006 µM and the Papp [7] was 18 10^-6 cm/s. The IC50 [15] was over 33 µM, the LBF [16] was 74% and the IC50 (Cytochrome P450 3A4 [17]) was 19 µM. For the same compound, the IC50 (Cytochrome P450 3A4 [18]) was 11 µM, the IC50 (Cytochrome P450 2C8) was 14 µM and the LBF [10] was 30%. For the same compound, the microsomal intrinsic clearance [11] was 92 µL/min, the Vdss [19] was 0.36 L/kg and the F [20] was 16%. It also gave an IC50 (Cytochrome P450 2D6) of over 25 µM.
